For assay [1], the system named is J774. The experiment in a line: Antiinflammatory activity in mouse J774 cells assessed as reduction in LPS-induced IL6 expression at 30 uM after 24 hrs by ELISA. It is filed as functional, cell-based. In a few lines:
(§1)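 J774 macrophages were grown 72 h to confluence in DMEM with 10% heat-inactivated FBS. Cells were stimulated with LPS (10 ng/mL) with increasing compound concentrations for 24 h. IL6 or MCP1 in the collected medium was measured by ELISA. Concentration giving 50% inhibition was taken from the concentration series; mean + SEM, n = 4.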
For orientation: In an ELISA, binding on a coated surface is turned into a signal by an enzyme label.

The subject of assay [2] is J774. As to the kind of experiment: Antiinflammatory activity in mouse J774 cells assessed as reduction in LPS-induced MCP1 expression at 30 uM after 24 hrs by ELISA. Type of assay: functional, cell-based. An outline of the steps:
as §1

Assay [3] has as its system J774. The experiment in a line: Inhibition of PI3K/Akt in mouse J774 cells assessed as reduction in LPS-induced Akt phosphorylation at Ser473 at 100 uM after 4 hrs by Western blot analysis. It is filed as cell-based. An outline of the steps: (§2)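 J774 macrophages were exposed to LPS (10 ng/mL) for 4 h with increasing compound concentrations, then lysed on ice in Tris/EDTA/Triton buffer with protease and phosphatase inhibitors. Lysate protein (20 μg) was Western blotted with an antibody against Akt phospho-S473. Chemiluminescence was quantified; mean + SEM, n = 4.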
Background: A western blot detects proteins with antibodies after separation by electrophoresis.

Assay [4] has as its system J774. The experiment in a line: Antiinflammatory activity in mouse J774 cells assessed as reduction in LPS-induced nitric oxide production at 30 uM after 24 hrs by Griess assay. Type of assay: functional, cell-based. An outline of the steps: (§3)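 Confluent J774 macrophages (72 h growth, DMEM/10% FBS) were treated with LPS 10 ng/mL plus increasing compound concentrations for 24 h. NO production was followed as nitrite accumulated in the medium, measured by Griess test. The half-maximal inhibitory concentration was derived from the concentration series; n = 4.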

The test system of assay [5] is J774. As to the kind of experiment: Inhibition of PI3K/Akt in mouse J774 cells assessed as reduction in LPS-induced Akt phosphorylation at Ser473 at 30 uM after 4 hrs by Western blot analysis. It is filed as cell-based. An outline of the steps: as §2
Assay [6] has as its system J774. As to the kind of experiment: Antiinflammatory activity in mouse J774 cells assessed as reduction in LPS-induced IL6 expression after 24 hrs by ELISA. It is filed as functional, cell-based. The note with it: for IC50: J774, 24 h. In a few lines: as §1
Assay [7] has as its system J774. As to the kind of experiment: Inhibition of PI3K/Akt in mouse J774 cells assessed as reduction in LPS-induced Akt phosphorylation at Ser473 after 4 hrs by Western blot analysis. Type of assay: cell-based. In a few lines:
as §2

In assay [8] the test system is J774. The experiment in a line: Antiinflammatory activity in mouse J774 cells assessed as reduction in LPS-induced MCP1 expression after 24 hrs by ELISA. It is filed as functional, cell-based. The note with it: for IC50: J774, 24 h. In a few lines: as §1
Assay [9] relates to J774. The experiment in a line: Antiinflammatory activity in mouse J774 cells assessed as reduction in LPS-induced nitric oxide production after 24 hrs by Griess assay. Type of assay: functional, cell-based. The note with it: for IC50: J774, 24 h. An outline of the steps:
as §3

The test system of assay [10] is Mus musculus. As to the kind of experiment: Antiinflammatory activity in carrageenan induced C57BL/6 mouse model of inflammation assessed as reduction in paw edema at 30 mg/kg, ip pretreated for 1 to 2 hrs followed by carrageenan challenge measured after 3 to 6 hrs by plethysmometer. Type of assay: functional, organism-based. In a few lines:
(§4)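 Mice got compound i.p. in 10% DMSO in PBS (pH 7.4) before carrageenan. Under i.p. medetomidine (0.5 mg/kg) plus ketamine (75 mg/kg), one hindpaw received 50 μL intradermal 1.5% w/v λ-carrageenan in saline, and the contralateral paw got saline. Paw volume was measured by plethysmometer before and 3 and 6 h after. Edema = carrageenan-paw minus saline-paw volume change; n = 6–7/group.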

Assay [11] relates to Mus musculus. As to the kind of experiment: Antiinflammatory activity in carrageenan induced C57BL/6 mouse model of inflammation assessed as reduction in IL6 expression in hind paw at 30 mg/kg, ip pretreated for 1 to 2 hrs followed by carrageenan challenge measured after 6 hrs by ELISA. It is filed as functional, organism-based. An outline of the steps: (§5)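 Compound was given i.p. in 10% DMSO/PBS (pH 7.4) before intradermal 1.5% w/v λ-carrageenan (50 μL) into one hindpaw under anesthesia; the contralateral paw got saline. At 6 h, paw tissue was collected into 50 mM Tris pH 7.4, 150 mM NaCl with protease/phosphatase inhibitors, minced and centrifuged (10000g, 10 min). Supernatant cytokine was read by ELISA; n = 6–7/group.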

Assay [12] deals with Mus musculus. The experiment in a line: Antiinflammatory activity in carrageenan induced C57BL/6 mouse model of inflammation assessed as reduction in MCP1 expression in hind paw at 30 mg/kg, ip pretreated for 1 to 2 hrs followed by carrageenan challenge measured after 6 hrs by ELISA. It is filed as functional, organism-based. An outline of the steps:
as §5

Assay [13] has as its system Mus musculus. As to the kind of experiment: Antiinflammatory activity in carrageenan induced C57BL/6 mouse model of inflammation assessed as reduction in paw edema at 2 mg/kg, ip pretreated for 1 to 2 hrs followed by carrageenan challenge measured after 3 to 6 hrs by plethysmometer. Type of assay: functional, organism-based. In a few lines: as §4
In assay [14] the test system is Mus musculus. As to the kind of experiment: Antiinflammatory activity in carrageenan induced C57BL/6 mouse model of inflammation assessed as reduction in MCP1 expression in hind paw at 2 mg/kg, ip pretreated for 1 to 2 hrs followed by carrageenan challenge measured after 6 hrs by ELISA. It is filed as functional, organism-based. An outline of the steps:
as §5

Assay [15] relates to Mus musculus. As to the kind of experiment: Antiinflammatory activity in carrageenan induced C57BL/6 mouse model of inflammation assessed as reduction in IL6 expression in hind paw at 2 mg/kg, ip pretreated for 1 to 2 hrs followed by carrageenan challenge measured after 6 hrs by ELISA. It is filed as functional, organism-based. In a few lines:
as §5

Assay [16] relates to Mus musculus. As to the kind of experiment: Antiinflammatory activity in carrageenan induced C57BL/6 mouse model of inflammation assessed as reduction in paw edema at 15 mg/kg, ip pretreated for 1 to 2 hrs followed by carrageenan challenge measured after 3 to 6 hrs by plethysmometer. It is filed as functional, organism-based. In a few lines: as §4
The test system of assay [17] is Mus musculus. The experiment in a line: Antiinflammatory activity in carrageenan induced C57BL/6 mouse model of inflammation assessed as reduction in MCP1 expression in hind paw at 15 mg/kg, ip pretreated for 1 to 2 hrs followed by carrageenan challenge measured after 6 hrs by ELISA. Type of assay: functional, organism-based. An outline of the steps: as §5
The test system of assay [18] is J774. The experiment in a line: Inhibition of PI3K/Akt in mouse J774 cells assessed as reduction in LPS-induced Akt phosphorylation at Ser473 at 10 uM after 4 hrs by Western blot analysis. Type of assay: cell-based. In a few lines:
as §2

Assay [19] deals with Mus musculus. As to the kind of experiment: Antiinflammatory activity in carrageenan induced C57BL/6 mouse model of inflammation assessed as reduction in IL6 expression in hind paw at 15 mg/kg, ip pretreated for 1 to 2 hrs followed by carrageenan challenge measured after 6 hrs by ELISA. Type of assay: functional, organism-based. In a few lines: as §5

Consider 15 compounds from ChEMBL document CHEMBL4145567, “Natural Stilbenoids Have Anti-Inflammatory Properties in Vivo and Down-Regulate the Production of Inflammatory Mediators NO, IL6, and MCP1 Possibly in a PI3K/Akt-Dependent Manner” (J Nat Prod, 2018).

The source made the active and inactive calls. The calls are words filed in the database; no cut-off is given here.

In the case of `OC[C@H]1O[C@@H](Oc2cc(O)cc(/C=C/c3ccc(O)c(O)c3)c2)[C@H](O)[C@@H](O)[C@@H]1O`, the result with J774 [1], with J774 [2] and in the assay with J774 [4] was inactive. Also, in the assay on J774 [3], the inhibition entry is “inactive”.

Take `C=CCOc1cc(O)cc(/C=C/c2ccccc2)c1`: in the assay on J774 [5], the inhibition result was “Active”.

In the case of `COc1ccc(/C=C/c2cc(O)cc(O[C@@H]3O[C@H](CO)[C@@H](O)[C@H](O)[C@H]3O)c2)cc1O`, the outcome in the assay with J774 [1], in the assay on J774 [2] and in the assay with J774 [4] was inactive. For the same compound, the inhibition entry in the assay with J774 [3] is “inactive”.

For `CCCOc1cc(O)cc(/C=C/c2ccccc2)c1`, the inhibition result in the assay with J774 [5] is “inactive”.

Turning to `COc1ccc(/C=C/c2cc(O)cc(O)c2)cc1O`, the Activity entry with J774 [6], with J774 [8] and in the assay with J774 [9] was “Dose-dependent effect” each time. Moreover, the results for the IC50 with J774 [6], with J774 [8] and with J774 [9] were 99.1 µM, 19.4 µM and 103 µM, respectively. Besides, the inhibition result in the assay with J774 [7] was “Dose-dependent effect”.

On to `COc1cc(O)cc(/C=C/c2ccccc2)c1` [PINOSYLVIN METHYL ETHER], for which the Activity entry in the assay on J774 [6], in the assay on J774 [8] and with J774 [9] was “Dose-dependent effect” throughout. Besides, the IC50 in the assay with J774 [6] is 30.2 µM; in the assay on J774 [8], 23.7 µM; in the assay with J774 [9], 37 µM. For the same compound, the inhibition entry in the assay with J774 [7] is “Dose-dependent effect”.

`CCOc1cc(O)cc(/C=C/c2ccccc2)c1`: in the assay on J774 [5], the inhibition result is “Active”.

`Oc1ccc(/C=C/c2cc(O)cc(O)c2)cc1` [RESVERATROL]: the Activity entry in the assay with J774 [6], in the assay on J774 [8] and with J774 [9] was “Dose-dependent effect” throughout. In addition, the IC50 came to 6.8 µM in the assay with J774 [6], 13.6 µM in the assay with J774 [8] and 12.2 µM with J774 [9]. Besides, the inhibition result in the assay on J774 [7] was “Dose-dependent effect”.

`Oc1cc(O)cc(/C=C/c2ccccc2)c1` [PINOSYLVIN]: the outcome in the assay on Mus musculus [10], in the assay with Mus musculus [11] and in the assay on Mus musculus [12] was Active. Also, the Activity entry with J774 [6], with J774 [8] and with J774 [9] was “Dose-dependent effect” in each case. Besides, the IC50 was determined as 32.1 µM in the assay with J774 [6], 38.7 µM with J774 [8] and 16.6 µM in the assay on J774 [9]. Besides, the inhibition result in the assay on J774 [7] was “Dose-dependent effect”.

For the compound `Oc1cc(O)cc(/C=C/c2ccc(O)c(O)c2)c1` [PICEATANNOL], the result in the assay with Mus musculus [10], with Mus musculus [11] and with Mus musculus [12] was Active. Further, the Activity entry in the assay with J774 [6], in the assay with J774 [8] and in the assay on J774 [9] was “Dose-dependent effect” in each case. For the same compound, the values for the IC50 with J774 [6], in the assay on J774 [8] and in the assay with J774 [9] were 13 µM, 4 µM and 2.6 µM, respectively. In addition, the inhibition entry in the assay on J774 [7] is “Dose-dependent effect”.

For `CC(C)(C)Oc1cc(O)cc(/C=C/c2ccccc2)c1`, the inhibition entry in the assay with J774 [5] was “inactive”.

Take `Oc1cc(/C=C/c2ccccc2)cc(OCc2ccccc2)c1`: the inhibition entry in the assay on J774 [5] was “inactive”.

Regarding `C[C@@H]1C[C@H]2[C@@H]3CCC4=CC(=O)C=C[C@]4(C)[C@@]3(F)[C@@H](O)C[C@]2(C)[C@@]1(O)C(=O)CO`, the outcome in the assay on Mus musculus [13], in the assay with Mus musculus [14] and in the assay with Mus musculus [15] was Active.

Take `COc1cc(/C=C/c2ccc(O)cc2)cc(OC)c1` [PTEROSTILBENE]: the result in the assay with Mus musculus [10], in the assay with Mus musculus [11] and in the assay with Mus musculus [12] was Active. Also, the Activity result in the assay on J774 [6], in the assay with J774 [8] and in the assay on J774 [9] was “Dose-dependent effect” throughout. Further, the IC50 amounted to 8.7 µM in the assay with J774 [6], 10.5 µM with J774 [8] and 16.7 µM in the assay with J774 [9]. Further, the inhibition result in the assay with J774 [7] is “Dose-dependent effect”.

Regarding `O=c1cc(N2CCOCC2)oc2c(-c3ccccc3)cccc12` [LY-294002], the IC50 came out at 5.1 µM in the assay on J774 [6], 3.7 µM in the assay with J774 [8] and 8.9 µM with J774 [9]. Moreover, the outcome in the assay with Mus musculus [16], with Mus musculus [17] and in the assay on Mus musculus [19] was Active. In the assay with J774 [18], the inhibition entry was “Active”.

Usually IC50 stands for the concentration that inhibits the measured activity by half.
